Experimental data taken from ChEMBL document CHEMBL1926564, “Design, synthesis and biological activity of original pyrazolo-pyrido-diazepine, -pyrazine and -oxazine dione derivatives as novel dual Nox4/Nox1 inhibitors” (Bioorg Med Chem, 2011).
pKi: −log10 of the molar value.

Experiments:
[1] = Clearance in Sprague-Dawley rat liver microsomes assessed per mg of protein at 0.5 uM; assay type: ADME, Microsome; conditions: read-out: CLH
Summary of the method: (§1)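 Pooled rat (male Sprague Dawley) or human (mixed-sex) liver microsomes at 0.5 mg/mL final, 0.1 M phosphate pH 7.4, compound 0.5 µM final, 0.25% DMSO, 37 °C; 1 mM NADPH starts reaction. Sampled 0–45 min, methanol quench with internal standard, LC/MS-MS; intrinsic clearance from compound loss.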

[2] = Oral bioavailability in Sprague-Dawley rat at 10 mg/kg; assay type: ADME, organism-based; conditions: in vivo
Summary of the method: (§2)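 Rats in two groups of three: 5 mg/kg iv in EDPW (10% EtOH, 10% DMA, 30% PG, 50% water) or 10 mg/kg oral in aqueous 0.5% CMC/0.25% Tween 20. Carotid arterial cannula blood sampled up to 24 h. Plasma levels by LC/MS/MS (LLOQ 1.00 ng/mL); noncompartmental analysis.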

NADPH oxidase 2 = target: T1, NADPH oxidase 2 (Homo sapiens, UniProt P04839); experiment: Antagonist activity at human NOX2 in human polymorphonuclear cell membrane assessed as inhibition of ROS production after 20 mins by cell-free amplex red assay; assay type: functional
T1 sequence (P04839 whole entry): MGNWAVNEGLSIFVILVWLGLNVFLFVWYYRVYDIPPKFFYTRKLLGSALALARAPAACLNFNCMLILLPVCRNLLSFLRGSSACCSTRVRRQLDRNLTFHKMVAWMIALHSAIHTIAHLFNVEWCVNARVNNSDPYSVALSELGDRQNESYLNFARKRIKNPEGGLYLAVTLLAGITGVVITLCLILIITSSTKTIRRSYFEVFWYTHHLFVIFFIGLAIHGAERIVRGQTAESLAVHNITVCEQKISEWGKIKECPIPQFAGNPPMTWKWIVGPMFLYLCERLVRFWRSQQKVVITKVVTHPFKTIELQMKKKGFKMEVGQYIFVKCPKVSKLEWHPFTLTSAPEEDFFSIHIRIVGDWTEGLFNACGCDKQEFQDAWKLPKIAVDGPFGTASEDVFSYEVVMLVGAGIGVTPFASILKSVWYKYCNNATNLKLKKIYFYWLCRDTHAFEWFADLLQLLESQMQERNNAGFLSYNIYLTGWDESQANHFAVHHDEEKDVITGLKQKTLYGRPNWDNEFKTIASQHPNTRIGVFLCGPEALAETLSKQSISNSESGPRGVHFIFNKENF
Summary of the method: (§3)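 Membranes from tetracycline-induced (24 h) Nox-expressing cells or human PMN (Nox2), sucrose-gradient purified; or xanthine oxidase. Incubated in PBS with Amplex Red, HRP and cofactors; NADPH (Nox) or xanthine starts ROS. Compound 1 nM–100 µM, 20 min at 37 °C, plate-reader. Background without membranes or agonist. Ki by Cheng-Prusoff; mean of ≥3 experiments in triplicate.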

NADPH oxidase 1 = target: T2, NADPH oxidase 1 (Homo sapiens, UniProt Q9Y5S8); experiment: Antagonist activity at human NOX1 expressed in CHO cell membrane coexpressing tetracylin repressor assessed as inhibition of ROS production after 20 mins by cell-free amplex red assay; assay type: functional; summary of the method: as §3
T2 sequence (Q9Y5S8 whole entry): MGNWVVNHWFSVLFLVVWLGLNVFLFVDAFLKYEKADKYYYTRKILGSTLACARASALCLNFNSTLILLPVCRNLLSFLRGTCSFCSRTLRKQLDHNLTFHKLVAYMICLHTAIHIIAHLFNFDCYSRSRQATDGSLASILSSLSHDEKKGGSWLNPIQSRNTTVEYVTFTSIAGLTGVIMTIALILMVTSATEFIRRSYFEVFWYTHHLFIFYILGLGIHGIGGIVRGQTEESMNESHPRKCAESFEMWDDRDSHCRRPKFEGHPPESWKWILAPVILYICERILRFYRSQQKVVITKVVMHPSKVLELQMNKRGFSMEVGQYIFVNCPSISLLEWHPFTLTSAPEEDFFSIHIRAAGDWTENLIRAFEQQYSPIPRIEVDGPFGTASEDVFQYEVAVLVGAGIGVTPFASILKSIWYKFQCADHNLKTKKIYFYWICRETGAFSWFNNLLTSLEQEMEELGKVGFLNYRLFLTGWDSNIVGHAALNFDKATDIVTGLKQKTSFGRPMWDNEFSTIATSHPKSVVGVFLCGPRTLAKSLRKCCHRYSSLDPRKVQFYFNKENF

[3] = Apparent permeability across human Caco2 cells at 10 uM after 2 hrs; assay type: ADME, cell-based; conditions: Caco-2
Summary of the method: (§4)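 Caco-2 monolayers grown 20 days, TEER >800 ohm·cm². Compound 10 µM final in HBSS pH 6.5 (1% DMSO), dosed apical (A→B) or basolateral (B→A), 2 h at 37 °C; both compartments sampled, LC–MS/MS cassette analysis with 5-point calibration.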

[4] = Cmax in Sprague-Dawley rat at 10 mg/kg, po; assay type: ADME, organism-based; set-up: dose 10 mg/kg, route oral; conditions: in vivo; summary of the method: as §2
[5] = Volume of distribution at steady state in Sprague-Dawley rat at 5 mg/kg, iv; assay type: ADME, organism-based; set-up: dose 5 mg/kg, route intravenous; conditions: in vivo, read-out: Vdss; summary of the method: as §2
[6] = Clearance in human liver microsomes assessed per mg of protein at 0.5 uM; assay type: ADME, Microsome; conditions: read-out: CLH; summary of the method: as §1
[7] = Cmax in Sprague-Dawley rat at 5 mg/kg, iv; assay type: ADME, organism-based; set-up: dose 5 mg/kg, route intravenous; conditions: in vivo; summary of the method: as §2
[8] = Half life in Sprague-Dawley rat at 10 mg/kg, po; assay type: ADME, organism-based; set-up: dose 10 mg/kg, route oral; conditions: in vivo; summary of the method: as §2
[9] = Efflux ratio of apparent permeability across human Caco2 cells at 10 uM after 2 hrs; assay type: ADME, cell-based; conditions: Caco-2; summary of the method: as §4
[10] = Half life in Sprague-Dawley rat at 5 mg/kg, iv; assay type: ADME, organism-based; set-up: dose 5 mg/kg, route intravenous; conditions: in vivo; summary of the method: as §2
[11] = AUC (infinity) in Sprague-Dawley rat at 10 mg/kg, po; assay type: ADME, organism-based; set-up: dose 10 mg/kg, route oral, time infinity; conditions: plasma; summary of the method: as §2
[12] = AUC (infinity) in Sprague-Dawley rat at 5 mg/kg, iv; assay type: ADME, organism-based; set-up: time infinity, dose 5 mg/kg, route intravenous; conditions: plasma; summary of the method: as §2

microsomal CLint at 0.5 µM [1] [µL/min/mg]	bioavailability [2] [%]	pKi (NADPH oxidase 2)	pKi (NADPH oxidase 1)	Papp at 2 h, 10 µM [3] [×10⁻⁶ cm/s]	Cmax [4] [ng/mL]	Vd [5] [L/kg]	microsomal CLint at 0.5 µM [6] [µL/min/mg]	Cmax [7] [ng/mL]	half-life [8] [h]	efflux ratio at 2 h, 10 µM [9]	half-life [10] [h]	AUC(0-inf) [11] [ng·h/mL]	AUC(0-inf) [12] [ng·h/mL]	Compound
27.5	42	5.94	6.95	1.8	11300	0.47	13.9	21800	3.63	10.1	5.62	9900	11800	Cl.O=c1c2c3n(c(=O)cc2[nH]n1-c1ccccc1Cl)CCCN(Cc1ccccn1)C3
64	53	5.87	7.00	42.2	14900	0.28	35	42300	2.37	0.48	2.71	41400	39300	Cl.O=c1c2c3n(c(=O)cc2[nH]n1-c1ccccc1Cl)CCCN(Cc1ccccc1)C3
